Screening results (PubChem BioAssay)
HIV Rev-RRE inh: HIV-1 Rev-RRE binding inhibitors, primary screen, biochemical, FRET, protein-RNA interaction; Rev peptide-RRE RNA binding; AID 704, 2007; 97,000 tested, 0.79% active; P05866; inhibition, % at 8 µM;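 active = inhibition above the screen-wide mean plus 3 SD, cut at about 35% in these data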
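Test system: labelled RRE RNA duplex and labelled Rev peptide. Times: 5 min compound–RNA preincubation, then 15 min with peptide, 25 °C. Doses: single-dose 8 µM. Measured by: FRET, excitation 480 nm, emission 540 nm donor and 671 nm acceptor. Measure: % inhibition of FRET ratio versus controls.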
CYP2C9 activ: human CYP2C9 activators, primary screen, biochemical, luminescence; Cytochrome P450 2C9 (Homo sapiens), P11712; recombinant CYP2C9, luciferin-H conversion; active compounds read high; factor 1 = untreated enzyme, 0 = blocked; activation factor at 5 µM; 96,000 tested, 1.4% active;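 active = activation factor of 2 or more for CYP2C9 at a 5 µM dose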
CYP2C19 activ: human CYP2C19 activators, primary screen, biochemical, luminescence | Cytochrome P450 2C19 (Homo sapiens), P33261 | recombinant CYP2C19, luciferin-H EGE luminescence; active compounds read high; 0 = fully inhibited enzyme, 1 = untreated enzyme | AID 1025, 2008 | activation factor at 5 µM | 96,000 tested, under 10 active;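 active = activation factor of at least 2 at 5 µM in the primary screen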
Cav3 T inh: Cav3.2 calcium influx blockers – cell-based, Fluo-4 calcium fluorescence, FDSS, MLSMR library, primary screen | Voltage-dependent T-type calcium channel subunit alpha-1H (Homo sapiens), O95180 | Cav3.2-expressing cells; active compounds read low | B-score at 10 µM | 100,000 tested, 4% active | AID 449739, 2010;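 active = single-dose well whose peak fluorescence ratio is a statistical outlier from its plate by either plate-standardised score or position-corrected B-score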
CYP2C19 inh: blockers of cytochrome P450 2C19 activity – biochemical, luminescence, ADME assay, primary screen. P33261. CYP2C19 Supersomes, luciferin-H EGE luminescence, 30 min. 96,000 tested, 21% active. inhibition, % at 5 µM;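 active = CYP2C19 inhibition above a set limit at 5 µM in the primary screen, cut at about 50% in these data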
CYP2C9 inh: blockers of cytochrome P450 2C9 activity – biochemical, luminescence, ADME assay, primary screen; inhibition, % at 5 µM; AID 777, 2007; CYP2C9 Supersomes, luciferin-H conversion; 96,000 tested, 20% active; P11712;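 active = blocking of liver enzyme CYP2C9 beyond about 50% at 5 µM, limit read from the data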
Hits are given with their value; i = inactive; nt = no result shown. Hits are enriched below; roughly 27% of the tested compounds scored in any of these assays.

SMILES	HIV Rev-RRE inh	CYP2C9 activ	CYP2C19 activ	Cav3 T inh	CYP2C19 inh	CYP2C9 inh
CN1CC(=O)N(CC(=O)NCc2ccc3c(c2)OCO3)C1=O	i	i	i	i	i	i
CN(C)S(=O)(=O)Oc1ccsc1C(=O)Nc1ccccc1Cl	i	i	i	nt	79	66
Oc1ccccc1-c1cc(-c2ccco2)[nH]n1	i	i	i	i	i	51.3
O=C(CSc1nnc(-c2ccco2)n1Cc1ccccc1)c1ccccc1	i	i	i	i	93.2	86.9
COC(=O)c1ccccc1NC(=O)C12CC3CC(C1)CC(n1cnc(Cl)n1)(C3)C2	i	nt	nt	i	nt	nt
CC(C)=C1C2CCC1C1C(=O)N(NC(=O)COc3ccc(C(C)(C)C)cc3)C(=O)C21 (stereo unspecified)	i	i	i	-8.4	i	i
CCOc1ccc(NC(=O)NCC2CCN(c3ccc(OC)cc3)C2)cc1 (stereo unspecified)	i	i	i	i	i	i
CN(C)S(=O)(=O)Oc1cccc(C(=O)Nc2ccc(Cl)cc2)c1	i	i	i	i	i	68
COc1ccc(NC(=O)C(CCS(C)(=O)=O)N2C(=O)c3ccccc3C2=O)cc1 (stereo unspecified)	i	i	i	i	i	i
COc1cccc(NC(=O)CCN2C(=O)c3ccccc3S2(=O)=O)c1	i	i	i	i	i	i
Cc1cc(NC(=O)CCC(=O)N(c2ccccc2)C(C(=O)NCC2CCCO2)c2cccnc2)no1 (stereo unspecified)	i	i	i	i	i	i
Cc1ccc(Cn2nc(C)c(NC(=O)C3(C)CC3(Br)Br)c2C)cc1 (stereo unspecified)	i	nt	nt	i	nt	nt
CCOC(=O)C1CCN(C(=O)c2ccco2)CC1	i	i	i	i	63	i
COc1ccccc1-c1nnc2sc(-c3cnccn3)nn12	i	i	i	i	75	i
CCOC(=O)c1ccc(NC(=O)c2ccc(NC(=O)c3ccccc3)cc2)cc1	i	i	i	i	i	i
C=CCNC(=O)C1CC(=O)N(c2ccc(C)cc2)C1 (stereo unspecified)	i	i	i	i	i	i
COc1ccc(Cn2c3nc4ccccc4nc3c3c(=O)n(Cc4ccco4)cnc32)cc1	nt	i	i	nt	i	62
O=C1/C(=C/c2cccc(F)c2)CSc2sccc21	i	i	i	nt	i	54
CCCCN(C)C(=O)c1sc2ncn(CC)c(=O)c2c1C	i	i	i	i	i	i
CCOc1ccc2nc(SCc3ccccc3C#N)sc2c1	i	2.5	i	i	51	i
CCOC(=O)N1CCN(C(=O)CSCc2nc(-c3ccccc3F)oc2C)CC1	i	i	i	i	i	i
COc1ccc2c(c1OC)C(=O)OC2CC(=O)c1ccc(O)c(O)c1 (stereo unspecified)	i	i	i	i	51	i
CCNC(=S)N/N=C/c1cccs1	i	i	i	i	i	i
N#Cc1c(-c2ccccc2)cc(C2CC2)nc1N	nt	i	i	i	80	i
CCS(=O)(=O)Nc1c(C)n(C)n(-c2ccccc2)c1=O	i	i	i	i	i	i
SMILES	HIV Rev-RRE inh	CYP2C9 activ	CYP2C19 activ	Cav3 T inh	CYP2C19 inh	CYP2C9 inh
O=C(CN1CCN(c2ccccn2)CC1)N(c1ccccc1)c1ccc2ccccc2c1	nt	i	i	-6.3	56	51
C=CCOC(=O)CSCC(NC(=O)OC(C)(C)C)C(=O)OCC (stereo unspecified)	i	i	i	nt	58	i
CC1(C)CC(=O)C(C(=O)CCCCC(=O)C2C(=O)CC(C)(C)CC2=O)C(=O)C1	nt	i	i	nt	i	i
CCOC(=O)C1Nc2ccccc2C2C(O)C(O)CC12 (stereo unspecified)	nt	nt	nt	i	nt	nt
O=S(=O)(NCC1CCCO1)c1ccc(S(=O)(=O)N(Cc2ccc(F)cc2)C2CCCCC2)cc1 (stereo unspecified)	i	nt	nt	i	nt	nt
Cc1ccc(-c2csc3ncn(-n4c(C)ccc4C)c(=O)c23)o1	i	i	i	i	87	i
O=C(CCCOc1ccccc1)Nc1nnc(C2CCCO2)s1 (stereo unspecified)	i	i	i	i	64	56
COC(=O)c1cc2sccc2n1Cc1nc(-c2ccc(OC)cc2)oc1C	i	i	i	i	i	i
COC(=O)c1ccc(CSCC(=O)Nc2cc(OC)cc(OC)c2)o1	i	i	i	i	i	64.1
Cn1c(-c2ccc(Br)o2)nc2cc(Br)ccc21	i	i	i	i	i	i
CC(C)(C)C(=O)Nc1ccccc1C(=O)N1CCCC1	i	nt	nt	i	nt	nt
CCCCNc1nc(-c2ccccc2)c(C(=O)OCC)cc1C#N	i	i	i	i	i	56
O=C(CC1CCCC1)OCn1nnc2ccccc2c1=O	nt	i	i	i	i	i
Fc1ccc(NCc2nnc(SCc3nnc(-c4ccccc4)o3)n2Cc2ccccc2)cc1	i	i	i	-8.3	79	68
Cc1noc(C)c1CSc1nc2sc3c(c2c(=O)n1C)CCCC3	i	i	i	i	i	i
COc1ccc(OC)c2c(C)cc(N3CCN(C(=O)c4ccc(Cl)cc4)CC3)nc12	i	i	i	i	i	56
CCN=C1SC(C(=O)NCCc2ccccc2)CC(=O)N1CC (stereo unspecified)	i	i	i	i	64	i
CSc1nnc(-c2ccc(S(=O)(=O)N3CCOCC3)cc2)n1CC1CCCO1 (stereo unspecified)	i	i	i	i	i	i
CCOC(=O)c1c(NC(=O)c2cccs2)sc(CC)c1-c1cccs1	i	i	i	i	i	i
COc1ccccc1C(=O)Nc1ccc(S(=O)(=O)N2CCOCC2)cc1	i	5.2	i	nt	i	i
Cc1nc2ccccc2cc1OCc1ccccc1	i	i	i	nt	i	65
CCOC(=O)N1CCC(N2C(=O)c3cc(C(=O)NC4CCCCC4)ccc3C2O)CC1 (stereo unspecified)	i	i	i	i	i	i
Nc1c(C(=O)OCC2CCCO2)c2nc3ccccc3nc2n1C1CCCC1 (stereo unspecified)	i	i	i	i	i	55.4
C(=N\Nc1nc(Nc2ccccc2)nc(N2CCOCC2)n1)/c1c[nH]c2ccccc12	i	i	i	i	100	88
CCn1c(SCC(=O)c2ccc(Cl)cc2)nnc1C(C)C	i	i	i	i	77	i
SMILES	HIV Rev-RRE inh	CYP2C9 activ	CYP2C19 activ	Cav3 T inh	CYP2C19 inh	CYP2C9 inh
Cc1nnc2sc(-c3ccc(NC(=O)c4ccc(-c5ccc(Cl)cc5Cl)o4)cc3)nn12	i	nt	nt	i	nt	nt
O=C(CN1CCC(O)(c2ccc(F)cc2)CC1)NCc1ccc(F)cc1	i	i	i	i	i	i
Cc1ccc(NC(=O)c2ccc(-c3nn(C)c(=O)c4ccccc34)cc2)c(C)c1	i	i	i	i	i	i
Cc1nc2ccccn2c1C(=O)NC1CCCCC1	nt	i	i	i	i	i
C=C(C)C(=O)Nc1cccc(C2=NOC3(C2)C[C@H](C(N)=O)N(C(=O)/C=C/C)C3)c1 (stereo partly specified)	nt	nt	nt	i	nt	nt
CC1CN(Cc2cc(=O)[nH]c(C(C)C)n2)CC(C)O1 (stereo unspecified)	i	i	i	i	i	i
CCCOc1ccc(NC(=O)CC2C(=O)N(CC)C(=S)N2Cc2cccs2)cc1 (stereo unspecified)	i	i	i	i	82	52
